Experimental data taken from ChEMBL document CHEMBL1153526, “Design, synthesis, and pharmacological activities of dynorphin A analogues cyclized by ring-closing metathesis” (J Med Chem, 2009).

Target: Kappa-type opioid receptor (Rattus norvegicus) (UniProt P34975)
Assay: Agonist activity at rat cloned kappa opioid receptor expressed in CHO cells assessed as inhibition of forskolin-induced cAMP production by scintillation counting relative to Dyn A-(1-13)NH2
Format: functional, cell-based
Settings: concentration not given here
Summary of the method: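 CHO cells stably expressing cloned rat κ receptor, washed in F12 and labelled 4 h with [3H]adenine. Then 40 min at 37 °C with 50 μM forskolin, peptidase inhibitors (bestatin, captopril, L-leucyl-L-leucine) and peptide at 0.1–10,000 nM in 10-fold steps. [3H]cAMP isolated on cation exchange resin and alumina, [14C]cAMP added for recovery, scintillation counted. Efficacy relative to Dyn A-(1-13)NH2. Mean ± SEM, ≥3 assays.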

Sequence of Kappa-type opioid receptor (Rattus norvegicus) (P34975 whole entry): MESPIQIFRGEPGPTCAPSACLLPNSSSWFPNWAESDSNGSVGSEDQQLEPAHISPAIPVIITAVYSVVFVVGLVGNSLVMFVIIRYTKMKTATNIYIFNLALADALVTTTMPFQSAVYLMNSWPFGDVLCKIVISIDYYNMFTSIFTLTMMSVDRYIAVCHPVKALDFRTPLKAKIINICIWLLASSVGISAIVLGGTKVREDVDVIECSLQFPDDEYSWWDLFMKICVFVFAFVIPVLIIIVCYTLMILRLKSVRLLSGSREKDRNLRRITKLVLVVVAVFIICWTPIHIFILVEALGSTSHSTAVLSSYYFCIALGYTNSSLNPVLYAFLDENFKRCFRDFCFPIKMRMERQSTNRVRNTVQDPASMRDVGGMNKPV

Compound	inhibition [%]
N=C(N)NCCC[C@@H]1NC(=O)[C@@H](NC(=O)[C@H](Cc2ccccc2)NC(=O)CNC(=O)CNC(=O)[C@@H](N)Cc2ccc(O)cc2)C/C=C\C[C@@H](C(=O)N[C@@H](CCCNC(=N)N)C(=O)N2CCC[C@H]2C(=O)N[C@@H](CCCCN)C(N)=O)NC(=O)[C@H](CCCNC(=N)N)NC1=O	110
CC[C@H](C)[C@H](NC(=O)[C@H](CCCN=C(N)N)NC(=O)[C@H](CCCN=C(N)N)NC(=O)[C@H](CC(C)C)NC(=O)[C@H](Cc1ccccc1)NC(=O)CNC(=O)CNC(=O)[C@@H](N)Cc1ccc(O)cc1)C(=O)N[C@@H](CCCN=C(N)N)C(=O)N1CCC[C@H]1C(=O)N[C@@H](CCCCN)C(N)=O	100
